# In article PMC8908367 (ACS Omega, 2022):
# Columns and labels:
# [1] = test system: T. cruzi CA-I/72 amastigotes; format: cell-based, Trypanosoma cruzi
# Summary of the method: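 Test compound in DMSO acoustically spotted into 384-well plates. C2C12 mouse […] (500/well) and CA-I/72 T. cruzi (7500/well; strain kept by weekly C2C12 coculture passage) added together, 72 h at 37 °C, 5% CO2. Fixed in 4% paraformaldehyde/PBS, DAPI 5 μg/mL 1 h, imaged at 10×. Automated host and parasite nuclei counts fitted to CC50 and EC50 curves; SI = CC50/EC50.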
# [2] = Host cell toxicity in the high-content imaging assay; format: cell-based; details: mouse
# trypanothione reductase = details: cited from earlier work
# [3] = test system: T. cruzi intracellular parasite; details: cited from earlier work
Structure (SMILES),SI (Selectivity Index = CC50/EC50) ([1]; CC50 C2C12 / EC50 T. cruzi CA-I/72),"EC50 ([1]; Trypanosoma cruzi, C2C12, 72 h, read-out: EC50, inhibition of T. cruzi amastigote replication)",CC50 at 72 h [2],inhibition of trypanothione reductase (trypanothione reductase),activity against the intracellular parasite in vitro [3]
O=C(Cn1ccnc1[N+](=O)[O-])NCc1ccccc1 [Benznidazole],>22,2.2 ± 0.0013 µM,> 50 µM,–,–
C=C1C(=O)[C@H]2O[C@]23C[C@H]2CC(C)(C)[C@H](O)[C@H]2[C@]13C [hypnophilin],–,–,–,potent inhibitor,showed activity
